Drawing on ChEMBL document CHEMBL1140959, “Inhibition of PDGFR tyrosine kinase activity by a series of novel N-(3-(4-(pyridin-3-yl)-1H-imidazol-2-ylamino)phenyl)amides: a SAR study on the bioisosterism of pyrimidine and imidazole” (Eur J Med Chem, 2008), this text covers IC50 and Activity for 39 molecules.

Activity calls are given as the source filed them. No cut-off for these calls is given here.

In test [1] the target is Platelet-derived growth factor receptor (Mus musculus, UniProt P05622+P26618). Briefly: Inhibition of PDGFR autophosphorylation in mouse Swiss 3T3 fibroblast by immunoblotting. The essentials: (§1)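 PDGFR autophosphorylation in Swiss 3T3 cells was assayed by a previously described method. IC50 was fitted to a six-concentration curve, with duplicate or triplicate determinations.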

Test [2] has as its target Platelet-derived growth factor receptor (Mus musculus) (UniProt P05622+P26618). As to the kind of experiment: Inhibition of PDGFR autophosphorylation in mouse Swiss 3T3 fibroblast up to 10 ug/ml by immunoblotting. The procedure, abridged: as §1
For orientation: Immunoblotting shows a protein as a band on a membrane.

The target of test [3] is Receptor-type tyrosine-protein kinase FLT3 (Homo sapiens) (UniProt P36888). Briefly: Inhibition of FLT3 autophosphorylation in human EOL1 cells up to 10 ug/ml by immunoblotting. It counts as cell-based.
Receptor-type tyrosine-protein kinase FLT3 (Homo sapiens), sequence (P36888 whole entry): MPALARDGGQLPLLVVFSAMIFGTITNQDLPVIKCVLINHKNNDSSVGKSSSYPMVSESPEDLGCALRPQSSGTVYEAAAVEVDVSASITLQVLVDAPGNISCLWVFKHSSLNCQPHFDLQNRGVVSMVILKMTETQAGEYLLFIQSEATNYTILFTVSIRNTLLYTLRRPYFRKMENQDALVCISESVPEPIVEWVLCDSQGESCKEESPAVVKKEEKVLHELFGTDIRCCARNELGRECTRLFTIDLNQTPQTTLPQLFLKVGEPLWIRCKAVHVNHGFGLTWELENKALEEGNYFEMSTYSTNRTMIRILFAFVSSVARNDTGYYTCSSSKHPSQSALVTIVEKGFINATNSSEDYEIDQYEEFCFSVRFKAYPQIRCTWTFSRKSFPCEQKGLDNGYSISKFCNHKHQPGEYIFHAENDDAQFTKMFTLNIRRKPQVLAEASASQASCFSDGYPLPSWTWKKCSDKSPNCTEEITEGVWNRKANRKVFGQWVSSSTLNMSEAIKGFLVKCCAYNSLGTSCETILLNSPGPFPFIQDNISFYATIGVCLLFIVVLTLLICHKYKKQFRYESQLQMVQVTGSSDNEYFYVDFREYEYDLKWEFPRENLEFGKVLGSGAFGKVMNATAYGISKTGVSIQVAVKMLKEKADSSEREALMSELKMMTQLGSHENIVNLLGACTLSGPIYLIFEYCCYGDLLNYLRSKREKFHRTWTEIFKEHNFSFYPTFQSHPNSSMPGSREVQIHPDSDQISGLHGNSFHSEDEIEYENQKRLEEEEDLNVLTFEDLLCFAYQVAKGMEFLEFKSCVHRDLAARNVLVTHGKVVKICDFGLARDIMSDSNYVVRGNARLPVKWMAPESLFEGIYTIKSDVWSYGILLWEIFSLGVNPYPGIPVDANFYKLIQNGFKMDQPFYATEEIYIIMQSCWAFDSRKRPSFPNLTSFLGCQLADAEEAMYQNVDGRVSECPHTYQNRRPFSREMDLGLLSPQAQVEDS
The next test relates to FLT3 (Homo sapiens). Briefly: Inhibition of FLT3 autophosphorylation in human EOL-1 cells up to 10 ug/ml by immunoblotting.

`Cc1ccc(NC(=O)c2ccccc2)cc1Nc1nccc(-c2cccnc2)n1` gave an IC50 in test [1] of 100 nM. In other words, the sub-micromolar range.

`CCc1ccc([N+](=O)[O-])cc1Nc1nc(-c2cccnc2)c[nH]1`: the result in test [2] and in test [3] was inactive. `Nc1cccc(Nc2nc(-c3cccnc3)c[nH]2)c1`: the outcome in test [2] and in test [3] was inactive. Molecule `Cc1ccccc1C(=O)Nc1cccc(Nc2nc(-c3cccnc3)c[nH]2)c1` yielded an IC50 in test [1] of 600 nM. For the molecule `Cc1ccc(NC(=O)c2ccc(CN3CCN(C)CC3)cc2)cc1Nc1nc(-c2cccnc2)c[nH]1`, the IC50 in test [1] is > 10000 nM. The outcome in test [2] and in test [3] was inactive. As for `Cc1ccc(N)cc1Nc1nc(-c2ccccc2)c[nH]1`, the outcome in test [2] and in test [3] was inactive. As to `Cc1ccc(C(=O)Nc2ccc(C)c(Nc3nc(-c4cccnc4)c[nH]3)c2)cc1`, the half-inhibitory concentration (IC50) in test [1] was found to be 200 nM. Besides, the outcome (in test [3]; in the test on FLT3 (Homo sapiens)) was inactive. As for `Cc1ccc([N+](=O)[O-])cc1Nc1nc(-c2cccnc2)c[nH]1`, the result in test [2] and in test [3] was inactive. In test [1], `Cc1ccc(C(=O)Nc2cccc(Nc3nc(-c4cccnc4)c[nH]3)c2)cc1` returned an IC50 of 200 nM.

Molecule `Cc1ccc(NC(=O)c2ccc(Cl)cc2)cc1Nc1nc(-c2cccnc2)c[nH]1` yielded a half-maximal inhibitory concentration (IC50) in test [1] of 400 nM. Besides, the outcome (in test [3]; in the test on FLT3 (Homo sapiens)) was inactive. Regarding `CCc1ccc(NC(=O)c2ccccc2)cc1Nc1nc(-c2cccnc2)c[nH]1`, in test [1], the half-maximal inhibitory concentration (IC50) came out at 4700 nM. With `Cc1ccc(NC(=O)c2ccccc2)cc1Nc1nc(-c2cccnc2)c[nH]1`, the IC50 in test [1] is 300 nM. Further, the outcome (in test [3]; with FLT3 (Homo sapiens)) was inactive. `CC(=O)Nc1ccc(C)c(Nc2nccc(-c3cccnc3)n2)c1` registered an IC50 in test [1] of 50000 nM. As for `Cc1ccc([N+](=O)[O-])cc1Nc1nc(-c2ccccc2)c[nH]1`, the result in test [2] and in test [3] was inactive. For the molecule `CCCCCCCCCCc1ccc(C(=O)Nc2ccc(C)c(Nc3nc(-c4cccnc4)c[nH]3)c2)cc1`, the half-inhibitory concentration (IC50) in test [1] was > 10000 nM. Further, the result in test [2] and in test [3] was inactive. In the case of `Cc1ccc(NC(=O)c2ccc(CN3CCN(C)CC3)cc2)cc1Nc1nc(-c2ccncc2)c[nH]1`, the IC50 in test [1] is > 10000 nM. On to `COc1cc(C(=O)Nc2ccc(C)c(Nc3nc(-c4cccnc4)c[nH]3)c2)cc(OC)c1OC`, for which the IC50 in test [1] was > 10000 nM. Further, the outcome in test [2] and in test [3] was inactive.

With `Cc1ccc(NC(=O)c2ccc(N)cc2)cc1Nc1nc(-c2cccnc2)c[nH]1`, the IC50 in test [1] was > 30000 nM. The outcome in test [2] and in test [3] was inactive. In turn, `CN1CCN(Cc2ccc(C(=O)Nc3cccc(Nc4nc(-c5cccnc5)c[nH]4)c3)cc2)CC1` came in with a half-maximal inhibitory concentration (IC50) in test [1] of 6500 nM. On the same count and under the same terms, the figure for `Cc1ccc(NC(=O)c2ccccc2C)cc1Nc1nc(-c2cccnc2)c[nH]1` is 600 nM.

In the case of `CCc1ccc(N)cc1Nc1nc(-c2cccnc2)c[nH]1`, the outcome in test [2] and in test [3] was inactive. Regarding `CCc1ccc(NC(=O)c2ccccc2C)cc1Nc1nc(-c2cccnc2)c[nH]1`, in test [1], the IC50 came out at 1600 nM. For `COc1ccc(C(=O)Nc2ccc(C)c(Nc3nc(-c4cccnc4)c[nH]3)c2)cc1`, the IC50 in test [1] is > 30000 nM. For the same molecule, the outcome in test [2] and in test [3] was inactive.

`O=[N+]([O-])c1cccc(Nc2nc(-c3cccnc3)c[nH]2)c1`: the result in test [2] and in test [3] was inactive. On to `Cc1ccc(N)cc1Nc1nc(-c2cccnc2)c[nH]1`, for which the outcome in test [2] and in test [3] was inactive. Consider `CC(=O)Nc1ccc(C)c(Nc2nc(-c3ccccc3)c[nH]2)c1`, for which the 50% inhibitory concentration (IC50) in test [1] is > 30000 nM. As to `Cc1ccc(NC(=O)c2ccc(CN3CCN(C)CC3)cc2)cc1Nc1nc(-c2ccccc2)c[nH]1`, the IC50 in test [1] is > 10000 nM. `Cc1ccc(NC(=O)c2ccncc2)cc1Nc1nc(-c2cccnc2)c[nH]1` had a 50% inhibitory concentration (IC50) in test [1] of 1800 nM. The outcome (in test [3]; with FLT3 (Homo sapiens)) was inactive. The molecule `CCc1ccc(NC(=O)c2ccc(C)cc2)cc1Nc1nc(-c2cccnc2)c[nH]1` yielded a half-maximal inhibitory concentration (IC50) in test [1] of 6500 nM. As for `Cc1ccc([N+](=O)[O-])cc1Nc1nc(-c2ccncc2)c[nH]1`, the result in test [2] and in test [3] was inactive. Regarding `Cc1ccc(NC(=O)c2ccccc2)cc1Nc1nc(-c2ccncc2)c[nH]1`, the concentration for half-maximal inhibition (IC50) in test [1] was > 10000 nM. In test [1], `Cc1cccc(C(=O)Nc2ccc(C)c(Nc3nc(-c4cccnc4)c[nH]3)c2)c1` registered a 50% inhibitory concentration (IC50) of 2200 nM. Consider `Cc1cccc(C(=O)Nc2cccc(Nc3nc(-c4cccnc4)c[nH]3)c2)c1`, for which the half-maximal inhibitory concentration (IC50) in test [1] was determined as 300 nM. Against the preceding molecule, the IC50 is about 7.3-fold lower.

`CC(=O)Nc1ccc(C)c(Nc2nc(-c3cccnc3)c[nH]2)c1` had a half-inhibitory concentration (IC50) in test [1] of 5900 nM. Still for that read-out and setting: to `Cc1ccc(NC(=O)c2ccc(CN3CCN(C)CC3)cc2)cc1Nc1nccc(-c2cccnc2)n1` [IMATINIB] belongs 300 nM; to `Cc1ccc(NC(=O)c2ccccc2)cc1Nc1nc(-c2ccccc2)c[nH]1`, 7100 nM. As for `Cc1ccc(N)cc1Nc1nc(-c2ccncc2)c[nH]1`, the result in test [2] and in test [3] was inactive. The molecule `CCc1ccc(NC(=O)c2cccc(C)c2)cc1Nc1nc(-c2cccnc2)c[nH]1` gave an IC50 in test [1] of 300 nM. Regarding `Cc1ccc(NC(=O)c2ccc([N+](=O)[O-])cc2)cc1Nc1nc(-c2cccnc2)c[nH]1`, the IC50 in test [1] was > 30000 nM. In addition, the outcome in test [2] and in test [3] was inactive.

For orientation: IC50 means the concentration at which inhibition is half-maximal. Low values mean greater potency, high ones weaker potency.
